Measurements from publication PMC9089348 (ACS Omega, 2022).

Assays:
Assay type in all cases: cell-based
[1] = target: CaV1.3 LTCCs expressed in HEK293 cells (Rattus norvegicus, UniProt P27732); assay: Automated planar whole-cell patch-clamp recording, CaV1.3; conditions: HEK293, read-out: % Inhibition (10 μM) CaV1.3
In short: (§1)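 HEK293 lines stably expressing the channel plus Kir2.1, grown in DMEM/10% FBS at 37 °C, 5% CO2, moved to 28 °C the day before. Automated whole-cell recording at room temperature; bath (mM) 120 NaCl, 20 CsCl, 10 BaCl2, pH 7.4; CsF-based internal. Current read at 0 mV, 250 ms into step from −60 mV, before and after compound or vehicle; only CdCl2 (5 mM)-sensitive current analysed, no leak subtraction.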

[2] = target: CaV1.2 L-type calcium channel (Homo sapiens, UniProt Q13936); assay: Automated planar whole-cell patch-clamp recording, CaV1.2; conditions: pH 7.4
In short: as §1

[3] = target: CaV1.2 LTCCs expressed in HEK293 cells (Homo sapiens, UniProt Q13936); assay: as above
In short: as §1

Sequence of CaV1.2 LTCCs expressed in HEK293 cells (Q13936 whole entry): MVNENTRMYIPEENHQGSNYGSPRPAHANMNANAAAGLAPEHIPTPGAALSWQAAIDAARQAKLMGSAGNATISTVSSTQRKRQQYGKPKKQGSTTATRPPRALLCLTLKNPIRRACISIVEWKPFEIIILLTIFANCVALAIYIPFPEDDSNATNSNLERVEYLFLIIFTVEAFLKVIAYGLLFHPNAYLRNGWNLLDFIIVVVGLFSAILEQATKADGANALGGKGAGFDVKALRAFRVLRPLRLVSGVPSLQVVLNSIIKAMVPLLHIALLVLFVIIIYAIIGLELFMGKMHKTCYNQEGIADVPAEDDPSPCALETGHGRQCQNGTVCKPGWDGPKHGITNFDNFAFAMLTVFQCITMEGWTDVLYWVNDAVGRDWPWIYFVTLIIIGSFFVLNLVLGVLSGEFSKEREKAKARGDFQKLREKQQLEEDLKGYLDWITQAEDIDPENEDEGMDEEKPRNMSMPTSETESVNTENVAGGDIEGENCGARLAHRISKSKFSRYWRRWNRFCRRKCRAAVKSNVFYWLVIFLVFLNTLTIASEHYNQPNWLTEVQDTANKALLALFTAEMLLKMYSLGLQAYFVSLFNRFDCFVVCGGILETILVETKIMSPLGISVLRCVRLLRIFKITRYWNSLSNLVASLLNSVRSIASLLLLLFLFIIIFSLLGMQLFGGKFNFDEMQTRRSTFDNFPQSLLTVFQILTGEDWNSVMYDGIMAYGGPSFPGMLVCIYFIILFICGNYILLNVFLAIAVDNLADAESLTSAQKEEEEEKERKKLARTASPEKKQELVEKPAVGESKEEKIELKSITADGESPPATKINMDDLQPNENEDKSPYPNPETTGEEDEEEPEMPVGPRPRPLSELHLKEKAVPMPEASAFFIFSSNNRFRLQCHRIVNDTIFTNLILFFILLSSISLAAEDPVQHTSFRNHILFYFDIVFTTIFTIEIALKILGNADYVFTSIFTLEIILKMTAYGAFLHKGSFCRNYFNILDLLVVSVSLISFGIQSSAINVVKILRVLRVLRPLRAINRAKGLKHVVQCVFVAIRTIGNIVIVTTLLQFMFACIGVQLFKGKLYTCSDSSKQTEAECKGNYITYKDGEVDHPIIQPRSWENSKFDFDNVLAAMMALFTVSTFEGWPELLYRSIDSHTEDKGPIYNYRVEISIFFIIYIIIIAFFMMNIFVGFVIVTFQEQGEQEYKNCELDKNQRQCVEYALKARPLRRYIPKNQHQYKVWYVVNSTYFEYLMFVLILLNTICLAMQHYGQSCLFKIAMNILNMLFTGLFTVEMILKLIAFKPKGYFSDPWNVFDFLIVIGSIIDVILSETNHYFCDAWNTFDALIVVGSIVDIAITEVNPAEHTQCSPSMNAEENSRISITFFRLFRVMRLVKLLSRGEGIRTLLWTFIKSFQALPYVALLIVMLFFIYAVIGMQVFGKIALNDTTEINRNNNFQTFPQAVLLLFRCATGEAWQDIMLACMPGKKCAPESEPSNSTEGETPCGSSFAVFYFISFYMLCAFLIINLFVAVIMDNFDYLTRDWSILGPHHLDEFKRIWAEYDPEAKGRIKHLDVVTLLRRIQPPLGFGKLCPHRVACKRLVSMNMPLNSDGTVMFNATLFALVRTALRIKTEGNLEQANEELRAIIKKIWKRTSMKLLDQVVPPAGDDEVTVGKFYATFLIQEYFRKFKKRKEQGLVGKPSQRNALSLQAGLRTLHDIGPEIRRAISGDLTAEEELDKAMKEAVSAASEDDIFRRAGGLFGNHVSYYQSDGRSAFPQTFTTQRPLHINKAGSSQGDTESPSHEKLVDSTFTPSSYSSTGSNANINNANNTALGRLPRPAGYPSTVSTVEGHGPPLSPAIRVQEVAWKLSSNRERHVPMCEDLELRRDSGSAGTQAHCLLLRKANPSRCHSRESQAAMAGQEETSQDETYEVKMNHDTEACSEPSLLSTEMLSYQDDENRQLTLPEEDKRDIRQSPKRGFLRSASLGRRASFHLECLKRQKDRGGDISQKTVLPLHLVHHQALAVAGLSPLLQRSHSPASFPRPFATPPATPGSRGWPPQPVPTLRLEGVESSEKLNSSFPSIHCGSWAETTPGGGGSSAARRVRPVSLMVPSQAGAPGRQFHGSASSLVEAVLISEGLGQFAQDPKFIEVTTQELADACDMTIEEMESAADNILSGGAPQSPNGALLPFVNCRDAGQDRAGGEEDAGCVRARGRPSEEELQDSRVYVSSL
Sequence of CaV1.2 LTCCs expressed in HEK293 cells (P54284 whole entry partner): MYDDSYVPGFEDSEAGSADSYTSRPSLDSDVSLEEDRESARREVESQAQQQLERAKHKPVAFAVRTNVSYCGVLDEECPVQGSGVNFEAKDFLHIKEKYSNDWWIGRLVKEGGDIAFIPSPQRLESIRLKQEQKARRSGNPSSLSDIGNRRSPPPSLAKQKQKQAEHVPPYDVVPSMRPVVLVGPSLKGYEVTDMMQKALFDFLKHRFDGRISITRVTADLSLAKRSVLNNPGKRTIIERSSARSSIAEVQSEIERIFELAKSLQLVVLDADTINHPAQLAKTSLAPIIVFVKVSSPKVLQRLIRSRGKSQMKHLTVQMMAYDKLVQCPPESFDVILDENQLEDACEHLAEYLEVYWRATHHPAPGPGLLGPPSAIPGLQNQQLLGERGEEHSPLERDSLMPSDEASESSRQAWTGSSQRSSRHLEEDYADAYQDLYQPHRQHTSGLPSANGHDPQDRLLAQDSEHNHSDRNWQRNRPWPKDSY
Sequence of CaV1.2 LTCCs expressed in HEK293 cells (P54289 25-946 partner limits assumed): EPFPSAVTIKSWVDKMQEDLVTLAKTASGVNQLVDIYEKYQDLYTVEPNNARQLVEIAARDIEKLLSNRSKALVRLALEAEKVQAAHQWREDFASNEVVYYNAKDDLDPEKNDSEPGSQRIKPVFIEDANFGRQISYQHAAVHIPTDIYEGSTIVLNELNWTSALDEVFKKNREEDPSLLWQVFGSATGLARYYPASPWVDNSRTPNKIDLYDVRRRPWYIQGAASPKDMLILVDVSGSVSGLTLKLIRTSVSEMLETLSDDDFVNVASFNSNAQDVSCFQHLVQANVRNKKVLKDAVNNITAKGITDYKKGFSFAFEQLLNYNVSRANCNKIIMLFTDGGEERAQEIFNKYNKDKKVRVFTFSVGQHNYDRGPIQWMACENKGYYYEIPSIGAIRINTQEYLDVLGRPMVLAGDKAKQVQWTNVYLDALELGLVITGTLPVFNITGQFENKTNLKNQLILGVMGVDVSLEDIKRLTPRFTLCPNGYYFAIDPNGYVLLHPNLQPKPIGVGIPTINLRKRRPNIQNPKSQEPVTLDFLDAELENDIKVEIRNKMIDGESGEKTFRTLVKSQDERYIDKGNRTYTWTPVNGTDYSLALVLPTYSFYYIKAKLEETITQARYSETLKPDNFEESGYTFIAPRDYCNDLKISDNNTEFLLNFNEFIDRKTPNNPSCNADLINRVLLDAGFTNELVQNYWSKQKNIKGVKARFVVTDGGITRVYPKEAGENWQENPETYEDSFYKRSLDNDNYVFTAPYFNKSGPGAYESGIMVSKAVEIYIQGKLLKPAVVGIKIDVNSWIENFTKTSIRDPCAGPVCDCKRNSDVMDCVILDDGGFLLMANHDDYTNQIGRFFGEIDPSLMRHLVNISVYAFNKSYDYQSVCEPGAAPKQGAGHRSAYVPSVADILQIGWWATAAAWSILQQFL
Sequence of CaV1.2 LTCCs expressed in HEK293 cells (P54289 947-1103 partner limits assumed): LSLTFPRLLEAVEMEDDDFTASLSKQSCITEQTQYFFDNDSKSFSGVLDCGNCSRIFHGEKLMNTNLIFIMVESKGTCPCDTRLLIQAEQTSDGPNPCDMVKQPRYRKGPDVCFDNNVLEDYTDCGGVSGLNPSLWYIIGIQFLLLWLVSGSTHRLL
Sequence of CaV1.2 L-type calcium channel (Q13936 whole entry): as the sequence (Q13936 whole entry) above
Sequence of CaV1.2 L-type calcium channel (P54284 whole entry partner): as the sequence (P54284 whole entry partner) above
Sequence of CaV1.2 L-type calcium channel (P54289 25-946 partner limits assumed): as the sequence (P54289 25-946 partner limits assumed) above
Sequence of CaV1.2 L-type calcium channel (P54289 947-1103 partner limits assumed): as the sequence (P54289 947-1103 partner limits assumed) above

SMILES	inhibition at 10 µM [1] [%]	inhibition at 10 µM [2] [%]	IC50 [3] [µM]
O=C1C(c2cccc(C(F)(F)F)c2)C(=O)N(CCc2cccc(Cl)c2)C(=O)N1CCCCc1cccc(Cl)c1 (centres unmarked) [14f, 1-(3-Chlorophenethyl)-3-(4-(3-chlorophenyl)butyl)-5-(3-(trifluoromethyl)phenyl) pyrimidine-2,4,6(1H,3H,5H)-trione]	79.8	100	–
O=C1C(c2cccc([N+](=O)[O-])c2)C(=O)N(C2CCCC2)C(=O)N1CCCCc1cccc(Cl)c1 (centres unmarked) [14a, 1-(4-(3-Chlorophenyl)butyl)-3-cyclopentyl-5-(3-nitrophenyl)pyrimidine-2,4,6(1H,3H,5H)-trione]	76.9	72.7	3.72
O=C1C(c2cccc(C(F)(F)F)c2)C(=O)N(CCc2cccc(Cl)c2)C(=O)N1CCCc1ccc(Cl)cc1 (centres unmarked) [14b, 1-(3-Chlorophenethyl)-3-(3-(4-chlorophenyl)propyl)-5-(3-(trifluoromethyl)phenyl)pyrimidine-2,4,6(1H,3H,5H)-trione]	95.6	98.8	–
O=C1C(c2cccc(C(F)(F)F)c2)C(=O)N(CCc2cccc(Cl)c2)C(=O)N1CCCCc1ccc(C(F)(F)F)cc1 (centres unmarked) [14g, 1-(3-Chlorophenethyl)-5-(3-(trifluoromethyl)phenyl)-3-(4-(4-(trifluoromethyl)phenyl)butyl)pyrimidine-2,4,6(1H,3H,5H)-trione]	82.8	88.2	–
O=C1C(c2cccc(C(F)(F)F)c2)C(=O)N(CCc2cccc(Cl)c2)C(=O)N1CCCc1ccc(C(F)(F)F)cc1 (centres unmarked) [14d, 1-(3-Chlorophenethyl)-5-(3-(trifluoromethyl)phenyl)-3-(3-(4-(trifluoromethyl)phenyl)propyl)pyrimidine-2,4,6(1H,3H,5H)-trione]	93.1	81.2	4.53
O=C1C(c2cccc(C(F)(F)F)c2)C(=O)N(CCc2cccc(Cl)c2)C(=O)N1CCCc1cccc(Cl)c1 (centres unmarked) [14c, 1-(3-Chlorophenethyl)-3-(3-(3-chlorophenyl)propyl)-5-(3-(trifluoromethyl)phenyl)pyrimidine-2,4,6(1H,3H,5H)-trione]	97.3	99.2	–
O=C1C(c2cccc(C(F)(F)F)c2)C(=O)N(CCc2cccc(Cl)c2)C(=O)N1CCCCc1ccc(Cl)cc1 (centres unmarked) [14e, 1-(3-Chlorophenethyl)-3-(4-(4-chlorophenyl)butyl)-5-(3-(trifluoromethyl)phenyl)pyrimidine-2,4,6(1H,3H,5H)-trione]	93.8	96.1	2.41
